# TRPC6 act – activators of mouse TRPC6 channel; Q61143; HEK293-TRPC6 membrane potential dye fluorescence; hits give high values; B-score at 10 µM; 310,000 tested, 0.13% active; AID 2550;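 active = B-score of the integrated fluorescence ratio above library mean plus 3 SD, and starting fluorescence ratio within library mean plus 5 SD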;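 note: higher score means more depolarization so channel activation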
# TRPC4 act – opens the mouse TRPC4 cation channel; HEK293 TRPC4beta/mu-opioid, Fluo4 calcium fluorescence; hits give high values; B-score at 10 µM; 310,000 tested, 0.49% active; Q9QUQ5;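 active = B-score above 5 SD of library B-scores, and initial fluorescence ratio not above library mean plus 5 SD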;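 note: positive B-score marks a calcium rise read as TRPC4 activation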
# Target sequence (Q9QUQ5 whole entry, looked up): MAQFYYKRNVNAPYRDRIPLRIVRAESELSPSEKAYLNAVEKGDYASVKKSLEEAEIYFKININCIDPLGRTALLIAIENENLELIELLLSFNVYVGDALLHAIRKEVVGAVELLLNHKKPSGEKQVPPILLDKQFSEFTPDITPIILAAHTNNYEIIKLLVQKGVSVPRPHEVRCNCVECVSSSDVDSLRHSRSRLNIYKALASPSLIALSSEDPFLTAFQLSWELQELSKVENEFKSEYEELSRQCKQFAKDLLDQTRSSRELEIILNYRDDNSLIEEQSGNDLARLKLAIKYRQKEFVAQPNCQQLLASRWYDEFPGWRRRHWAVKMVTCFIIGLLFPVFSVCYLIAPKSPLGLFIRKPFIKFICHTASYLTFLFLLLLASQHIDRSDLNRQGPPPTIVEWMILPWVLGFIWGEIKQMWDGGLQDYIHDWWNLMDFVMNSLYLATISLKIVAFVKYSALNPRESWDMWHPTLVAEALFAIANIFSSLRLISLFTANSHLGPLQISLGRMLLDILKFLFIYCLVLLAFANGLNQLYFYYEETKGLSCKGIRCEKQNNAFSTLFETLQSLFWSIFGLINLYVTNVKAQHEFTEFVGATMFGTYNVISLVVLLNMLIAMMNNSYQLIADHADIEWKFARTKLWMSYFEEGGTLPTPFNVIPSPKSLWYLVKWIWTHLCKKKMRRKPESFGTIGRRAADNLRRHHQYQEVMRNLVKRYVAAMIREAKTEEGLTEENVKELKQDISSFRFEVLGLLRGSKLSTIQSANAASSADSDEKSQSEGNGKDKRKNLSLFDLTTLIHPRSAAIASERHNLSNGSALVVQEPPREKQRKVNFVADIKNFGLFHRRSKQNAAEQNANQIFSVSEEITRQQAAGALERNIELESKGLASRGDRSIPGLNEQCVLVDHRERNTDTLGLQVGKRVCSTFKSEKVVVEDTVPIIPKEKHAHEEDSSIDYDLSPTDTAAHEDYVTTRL
#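 Assay system – TRPC4beta and mu-opioid receptor HEK293 stable cells · Measured by – Fluo4 fluorescence, kinetic · Schedule – dye loading 45 min room temperature, 110 s kinetic read · Read-out – B-scored integrated calcium fluorescence ratio · Controls – buffer and maximal DAMGO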
# TRPC6 inh – inhibitors of mouse TRPC6 channel; AID 2553; 310,000 tested, 1.1% active; Q61143; B-score at 10 µM; HEK293-TRPC6, membrane potential dye, ACh-evoked depolarization; hits give low values;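 active = B-score under library mean minus 3 SD, initial fluorescence not abnormally high, positive integrated signal ratio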;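 note: B-score derived from integrated fluorescence ratio over the kinetic read; more negative B-score means stronger inhibition of depolarization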
# TRPC4 PAM – allosteric potentiators of mouse TRPC4 channel | 310,000 tested, 0.42% active | HEK293 TRPC4beta/mu-opioid, DAMGO EC20, Fluo-4 Ca2+ flux; hits give high values | Q9QUQ5 | B-score at 10 µM;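 active = B-score of calcium response area above 5 SD of library B-scores, with initial fluorescence ratio within 5 SD of library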;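 note: B-score of integrated fluorescence ratio over time as area under calcium response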
# TRPC4 inh – inhibitors of mouse TRPC4 channel; HEK293 TRPC4beta/mu-opioid, DAMGO-evoked Fluo4 calcium flux; hits give low values; B-score at 10 µM; 300,000 tested, 0.39% active;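 active = B-score over 3 SD under the library average, no early fluorescence shift, positive overall ratio signal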
#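 Assay system: Stable TRPC4beta/mu-opioid receptor HEK293 cells | Reagent: DAMGO in two steps, submaximal then maximal | Compound dosing: Single concentration per test compound | Signal: Fluo4 Ca2+ flux fluorescence | Evaluation: Per-well B score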
# TRPC4 sel inh 2 – mouse TRPC4 off-target activity of TRPC6 inhibitors, second screen. shares compounds with TRPC6 inh. inhibition, % at 10 µM. HEK293 TRPC4/MOR, membrane potential dye fluorescence; channel activated by saturating DAMGO dose. 920 tested, 42% active;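 active = compounds whose fluorescence signal differed from control wells by over 3 SD, either direction, in both duplicate plates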
# TRPC4 spec – tests whether TRPC6 inhibitors also affect mouse TRPC4; HEK293 TRPC4/mu-opioid, membrane potential fluorescence; shares compounds with TRPC6 inh; activity change, negative = inhibition, % at 10 µM; 920 tested, 61% active;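 active = rise or fall in signal beyond 3 SD of buffer-only wells in both replicate plates, either sign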;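 note: integrated kinetic ratio of fluorescence range over baseline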
# HEK293 MPD ctr 2-1 – second counter-screen for TRPC6 inhibitors: parental HEK293 cells; signal change vs control, % at 10 µM; parental HEK293 membrane potential dye fluorescence; maximal acetylcholine challenge after compound addition; 920 tested, 31% active; shares compounds with TRPC6 inh;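 active = membrane potential signal moving either way by over 3 SD of the maximum-effect control, in both duplicate plates, meaning non-specific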
# HEK293 MPD ctr-1 – counter-screen for TRPC6 inhibitors: effect in parental HEK293 cells; shares compounds with TRPC6 inh; parental HEK293 membrane potential dye fluorescence; membrane potential signal change, % at 10 µM; 920 tested, 60% active;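 active = membrane potential signal shifting up or down by more than 3 SD of buffer-only wells, on both duplicate plates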
# HEK293 MPD ctr-2 – parental HEK293 nonspecific activity of TRPC6 modulators | 2,400 tested, 51% active | shares compounds with TRPC6 inh | membrane potential signal change, % at 10 µM | AID 488924 | membrane potential dye fluorescence;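 active = membrane potential signal moves up or down beyond 5 SD from buffer-only wells, on both duplicate plates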
# HEK293 MPD ctr 2-2 – second counter-screen for TRPC6 modulators: effect in parental HEK293 cells; shares compounds with TRPC6 inh; membrane potential dye fluorescence; after compound, maximal acetylcholine stimulation; inhibition, % at 10 µM; 2,400 tested, 14% active; AID 488926;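 active = membrane potential signal drops by more than 5 SD from the mean control signal, in both duplicate plates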;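 note: plate controls were acetylcholine ECmax control wells for no effect and buffer only wells for full effect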
# TRPC4/MOR mod – tests whether TRPC6 modulators also affect mouse TRPC4 | shares compounds with TRPC6 inh | HEK293 TRPC4/mu-opioid, membrane potential fluorescence | percent change from control (negative = decrease, positive = increase), % at 10 µM | 2,400 tested, 69% active;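 active = membrane potential signal moved up or down beyond 5 SD of buffer control wells, in both duplicate plates, actives on both sides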;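 note: plate controls were assay buffer wells for no effect and DAMGO maximal-effect wells for full effect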
# TRPC4/MOR inh 2 – mouse TRPC4 off-target activity of TRPC6 modulators, second screen. shares compounds with TRPC6 inh. HEK293 TRPC4/mu-opioid, membrane potential dye fluorescence; stimulated with maximal-effect DAMGO. inhibition, % at 10 µM. 2,400 tested, 55% active;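 active = drop in membrane potential signal beyond 5 SD of the control wells in both duplicate plates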;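 note: TRPC4 counter screen for TRPC6 hits run under conditions tuned for TRPC6 not TRPC4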
# TRPC6 block conf – mouse TRPC6 inhibitor confirmation. shares compounds with TRPC6 inh. 3,300 tested, 43% active. HEK293-TRPC6, membrane potential dye, ACh-evoked depolarization. inhibition, % at 10 µM;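 active = fluorescence ratio falls more than 5 SD below the full-stimulation control mean, in both duplicate runs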;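 note: integrated fluorescence ratio of peak minus minimum over baseline after agonist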
# TRPC6 act conf – confirmation of mouse TRPC6 activators | HEK293-TRPC6 membrane potential dye fluorescence, FDSS | shares compounds with TRPC6 inh | 2,800 tested, 11% active | activation, % at 10 µM;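 active = ratio signal rise beyond 5 SD above unstimulated control wells' mean, seen in both duplicate runs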;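 note: plate controls were buffer EC0 wells for no effect and acetylcholine ECmax response for full effect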
# An asterisk follows results filed as active; i = inactive; · = not tested or not shown. The list is not random: actives were taken first. Their share in the collection is about 2.3%.
SMILES,TRPC6 act,TRPC4 act,TRPC6 inh,TRPC4 PAM,TRPC4 inh,HEK293 MPD ctr-2,HEK293 MPD ctr 2-2,TRPC4/MOR mod,TRPC4/MOR inh 2,TRPC6 block conf,TRPC6 act conf,others
Cc1cccc(CSC(Nc2ccc(F)cc2)=C(C#N)C#N)c1,i,i,-5.2*,i,i,124%*,i,20%*,48%*,56%*,i,
Cc1c(C(=O)N2CCCC2)oc2c1-c1nn(CC(=O)NCCCN3CCCCC3C)cc1CC2 (stereo not given),i,i,i,i,i,·,·,·,·,·,·,
Cc1onc(-c2ccccc2)c1NC(=O)N(Cc1ccccc1)C(C)C,i,i,i,i,i,·,·,·,·,·,·,
CC1CCN(CC(C)OC(=O)c2ccc3c(c2)OCCO3)CC1 (stereo not given),i,i,-5.2*,i,i,120%*,i,15%*,i,i,·,
COc1ccc(NC(=O)CN2C(=O)C(C)Oc3ccccc32)cc1OC (stereo not given),i,i,i,i,i,·,·,·,·,·,·,
CCOC(=O)N1CCC(Nc2ccc3nnc(-c4ccccc4)n3n2)CC1,i,i,-5.5*,i,i,i,i,i,i,68%*,·,
Cn1cc([N+](=O)[O-])c(C(=O)NC2CCCCCC2)n1,i,i,i,i,i,·,·,·,·,·,·,
CCN1CC(C)C(O)(c2ccccc2)CC1C (stereo not given),i,i,-7.2*,i,i,·,·,·,·,i,i,TRPC4 sel inh 2=i;TRPC4 spec=i;HEK293 MPD ctr 2-1=i;HEK293 MPD ctr-1=i
CCCOc1ccc(C(=O)NNC(=S)NC(C)=O)cc1,i,i,i,i,i,·,·,·,·,·,·,
Cc1nn(C)c(Cl)c1CN1CCCC(CCC(=O)NCc2ccccc2F)C1 (stereo not given),i,i,i,i,i,·,·,·,·,·,·,
O=C(c1ccc(C(F)(F)F)cc1)N1CCC(=O)N(C(COCc2ccccc2)Cc2ccccc2)CC1 (stereo not given),i,i,i,i,i,·,·,·,·,·,·,
COc1ccc(OC)c(N(CC(=O)NCCSCc2ccco2)S(=O)(=O)c2ccc(OC)c(OC)c2)c1,i,i,i,i,i,·,·,·,·,·,·,
Cc1cccn2c(=O)c3cc(C(=O)NCc4ccco4)c(=N)n(C4CCCCC4)c3nc12,i,i,-6.8*,i,i,-160%*,i,-38%*,34%*,i,i,
OC(COc1ccccc1F)CN1CCC(Cc2ccccc2)CC1 (stereo not given),i,i,-5.1*,i,i,155%*,i,25%*,44%*,i,·,
